Assay results as given in ChEMBL document CHEMBL3734686, “Synthesis, Photophysical Properties, and Biological Evaluation of trans-Bisthioglycosylated Tetrakis(fluorophenyl)chlorin for Photodynamic Therapy” (J Med Chem, 2015).
Activity calls are given as the source filed them.

Assays:
[1] = system: Stomach; assay: Drug uptake in BALB/c mouse stomach implanted with mouse 4T1 cells assessed per gram of tissue at 0.18 mg/kg, ip after 12 hrs by HPLC-based fluorescence analysis; assay type: ADME, organism-based; settings: in vivo
Method in brief: (§1)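 Female BALB/c mice with 4T1 cells (1 × 10^6 in HBSS) implanted in left rear thigh; single i.p. dose, 7 in ethanol/PEG400/H2O (2/3/5) with 0.1% DMSO, mono-L-aspartyl chlorin e6 in saline; kept dark until sacrifice. Tissues washed, frozen, homogenized in CH3OH/DMSO/H2O (32/8/1), centrifuged 2300×g; supernatant analysed by HPLC with fluorescence detection; three animals per time point.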

[2] = system: Spleen; assay: Drug uptake in BALB/c mouse spleen implanted with mouse 4T1 cells assessed per gram of tissue at 0.18 mg/kg, ip after 6 hrs by HPLC-based fluorescence analysis; assay type: ADME, organism-based; settings: in vivo; method in brief: as §1
[3] = system: Kidney; assay: Drug uptake in BALB/c mouse kidney implanted with mouse 4T1 cells assessed per gram of tissue at 0.18 mg/kg, ip after 12 hrs by HPLC-based fluorescence analysis; assay type: ADME, organism-based; settings: in vivo
Method in brief: (§2)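 Female BALB/c mice bearing 4T1 thigh tumours received an i.p. dose in ethanol/PEG400/H2O (2/3/5) with 0.1% DMSO, or in saline, and were kept dark until killed. Tissues were weighed (100 mg), homogenised in CH3OH/DMSO/H2O (32/8/1) and centrifuged twice at 2300×g at 4°C. Supernatants were analysed by HPLC with fluorescence detection (λex 404/λem 654 nm or λex 400/λem 666 nm). n = 3 per time point.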

[4] = Drug uptake in BALB/c mouse large intestine implanted with mouse 4T1 cells assessed per gram of tissue at 0.18 mg/kg, ip after 24 hrs by HPLC-based fluorescence analysis; assay type: ADME, organism-based; settings: in vivo; method in brief: as §2
[5] = Photocytotoxicity against rat RGK1 cells assessed as cell survival preincubated for 24 hrs followed by irradiation at 16 J/cm2 measured at 24 hrs by WST-8 assay; assay type: functional, cell-based; settings: RGK1, light or radiation study
Method in brief: (§3)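 Cells (5 × 10^3/well) in DMEM with 10% FCS, 24 h at 37°C, 5% CO2; photosensitizer 1–50000 nM (1% DMSO final) for 24 h, washed, fresh medium. Irradiated with 100-W halogen lamp through λ>500 nm or λ>600 nm cutoff filter to 16 J·cm−2; WST-8 absorbance at 450 nm 24 h later, survival normalized to no-drug wells.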

[6] = system: Stomach; assay: Drug uptake in BALB/c mouse stomach implanted with mouse 4T1 cells assessed per gram of tissue at 0.18 mg/kg, ip after 6 hrs by HPLC-based fluorescence analysis; assay type: ADME, organism-based; settings: in vivo; method in brief: as §1
[7] = Ratio of drug level in tumor to skin in BALB/c mouse implanted with mouse 4T1 cells ip after 24 hrs; settings: in vivo
[8] = system: Stomach; assay: Drug uptake in BALB/c mouse stomach implanted with mouse 4T1 cells assessed per gram of tissue at 0.18 mg/kg, ip after 24 hrs by HPLC-based fluorescence analysis; assay type: ADME, organism-based; settings: in vivo; method in brief: as §1
[9] = Drug uptake in BALB/c mouse small intestine implanted with mouse 4T1 cells assessed per gram of tissue at 0.18 mg/kg, ip after 6 hrs by HPLC-based fluorescence analysis; assay type: ADME, organism-based; settings: in vivo; method in brief: as §1
[10] = system: U-251; assay: Photocytotoxicity against human U251 cells assessed as cell survival preincubated for 24 hrs followed by irradiation at 16 J/cm2 measured at 24 hrs by WST-8 assay; assay type: functional, cell-based; settings: U-251, light or radiation study; method in brief: as §3
[11] = system: Lung; assay: Drug uptake in BALB/c mouse lung implanted with mouse 4T1 cells assessed per gram of tissue at 0.18 mg/kg, ip after 12 hrs by HPLC-based fluorescence analysis; assay type: ADME, organism-based; settings: in vivo; method in brief: as §2
[12] = system: Zone of skin; assay: Drug uptake in BALB/c mouse skin implanted with mouse 4T1 cells assessed per gram of tissue at 0.18 mg/kg, ip after 6 hrs by HPLC-based fluorescence analysis; assay type: ADME, organism-based; settings: in vivo; method in brief: as §1
[13] = Photocytotoxicity against mouse B16-F1 cells assessed as cell survival preincubated for 24 hrs followed by irradiation at 16 J/cm2 measured at 24 hrs by WST-8 assay; assay type: functional, cell-based; settings: B16-F1, light or radiation study; method in brief: as §3
[14] = system: Kidney; assay: Drug uptake in BALB/c mouse kidney implanted with mouse 4T1 cells assessed per gram of tissue at 0.18 mg/kg, ip after 6 hrs by HPLC-based fluorescence analysis; assay type: ADME, organism-based; settings: in vivo; method in brief: as §2
[15] = system: Muscle tissue; assay: Drug uptake in BALB/c mouse muscle implanted with mouse 4T1 cells assessed per gram of tissue at 0.18 mg/kg, ip after 6 hrs by HPLC-based fluorescence analysis; assay type: ADME, organism-based; settings: in vivo; method in brief: as §2
[16] = system: Stomach; assay: Drug uptake in BALB/c mouse stomach implanted with mouse 4T1 cells assessed per gram of tissue at 0.18 mg/kg, ip after 72 hrs by HPLC-based fluorescence analysis; assay type: ADME, organism-based; settings: in vivo; method in brief: as §1
[17] = system: 4T1; assay: Induction of necrosis in mouse 4T1 cells implanted in BALB/c mouse at 5 mg/kg, ip irradiated at 48 J/cm2 measured at 1 day post PDT by […]-based fluorescence microscopic analysis; assay type: functional, organism-based; settings: 0.18 mg/kg, in the assay text read “0.18 mg/kg” for “5 mg/kg”
Method in brief: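 Skin-plus-tumor slides from 4T1-bearing mice 1 day after PDT; proteinase K treatment, then dual apoptosis/necrosis detection reagent at room temperature in dark, washed in PBS, examined by fluorescence microscopy.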

[18] = system: Kidney; assay: Drug uptake in BALB/c mouse kidney implanted with mouse 4T1 cells assessed per gram of tissue at 0.18 mg/kg, ip after 72 hrs by HPLC-based fluorescence analysis; assay type: ADME, organism-based; settings: in vivo; method in brief: as §2
[19] = system: 4T1; assay: Drug uptake in mouse 4T1 cells implanted in BALB/c mouse assessed per gram of tissue at 0.18 mg/kg, ip after 48 hrs by HPLC-based fluorescence analysis; assay type: ADME, organism-based; settings: in vivo; method in brief: as §1
[20] = system: Liver; assay: Drug uptake in BALB/c mouse liver implanted with mouse 4T1 cells assessed per gram of tissue at 0.18 mg/kg, ip after 48 hrs by HPLC-based fluorescence analysis; assay type: ADME, organism-based; settings: in vivo; method in brief: as §2
[21] = system: 4T1; assay: Potency index, ratio of compound antitumor activity to mono-L-aspartyl chlorin e6 antitumor activity against mouse 4T1 cells implanted in ip dosed BALB/c mouse; assay type: functional
[22] = system: Lung; assay: Drug uptake in BALB/c mouse lung implanted with mouse 4T1 cells assessed per gram of tissue at 0.18 mg/kg, ip after 72 hrs by HPLC-based fluorescence analysis; assay type: ADME, organism-based; settings: in vivo; method in brief: as §2
[23] = system: HeLa; assay: Dark cytotoxicity against human HeLa cells at 0.5 uM assessed as cell survival preincubated for 24 hrs measured by WST-8 assay in absence of photoirradiation; assay type: cell-based
Method in brief: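 HeLa cells were seeded at 5 × 10^3 per well in DMEM with 10% FCS and grown for 24 h at 37°C. They were then exposed for 24 h to 0.5 µM photosensitizer (1% DMSO final), washed, and not irradiated. Viability was read 24 h later by WST-8 absorbance at 450 nm and expressed as percent of untreated wells.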

[24] = system: Zone of skin; assay: Drug uptake in BALB/c mouse skin implanted with mouse 4T1 cells assessed per gram of tissue at 0.18 mg/kg, ip after 12 hrs by HPLC-based fluorescence analysis; assay type: ADME, organism-based; settings: in vivo; method in brief: as §1
[25] = system: Urinary bladder; assay: Drug uptake in BALB/c mouse bladder implanted with mouse 4T1 cells assessed per gram of tissue at 0.18 mg/kg, ip after 12 hrs by HPLC-based fluorescence analysis; assay type: ADME, organism-based; settings: in vivo; method in brief: as §2
[26] = Drug uptake in BALB/c mouse large intestine implanted with mouse 4T1 cells assessed per gram of tissue at 0.18 mg/kg, ip after 12 hrs by HPLC-based fluorescence analysis; assay type: ADME, organism-based; settings: in vivo; method in brief: as §2

Compound `CN1CC2C3=N/C(=C(/c4c(F)c(F)c(S[C@@H]5O[C@H](CO)[C@@H](O)[C@H](O)[C@H]5O)c(F)c4F)C4=N/C(=C(/c5c(F)c(F)c(F)c(F)c5F)c5ccc([nH]5)/C(c5c(F)c(F)c(S[C@@H]6O[C@H](CO)[C@@H](O)[C@H](O)[C@H]6O)c(F)c5F)=C5/C=CC(=N5)C3c3c(F)c(F)c(F)c(F)c3F)C=C4)C2C1` (stereo partly specified) has a Drug uptake [1] of 20 ng/g, a Drug uptake [2] of 90 ng/g and a Drug uptake [3] of 25 ng. The Drug uptake [4] was 60 ng/g, the EC50 [5] was 1 nM and the Drug uptake [6] was 48 ng/g. It also gave a Ratio [7] of 60, a Drug uptake [8] of 31 ng/g and a Drug uptake [9] of 90 ng. It also gave an EC50 [10] of 0.5 nM, a Drug uptake [11] of 30 ng and a Drug uptake [12] of 5 ng. For the same compound, the EC50 [13] was 0.5 nM, the Drug uptake [14] was 38 ng and the Drug uptake [15] was 2.2 ng. The Drug uptake [16] was 7 ng, the Activity [17] was “Active” and the Drug uptake [18] was 13 ng. It also gave a Drug uptake [19] of 1.4 ng/g, a Drug uptake [20] of 9 ng and a Ratio [21] of 250. For the same compound, the Drug uptake [22] was 7 ng/g, the Activity [23] was “Non-toxic” and the Drug uptake [24] was 0 ng. The Drug uptake [25] was 95 ng/g and the Drug uptake [26] was 41 ng.
